The values below come from ChEMBL document CHEMBL1125833, “Anxiolytic properties of certain annelated [1,2,4]triazolo[1,5-c]pyrimidin-5(6H)-ones” (J Med Chem, 1991).

SMILES strings stand for the structures.

For experiment [1], the target named is GABA-A receptor; anion channel. The experiment in a line: Displacement of [3H]flunitrazepam (FNZ) from GABA-A benzodiazepine receptor in rat forebrain. A general note: In a radioligand displacement assay an active substance lowers the binding of a labelled ligand.
In experiment [2] the target is GABA-A receptor; anion channel (Rattus norvegicus) (UniProt O09028+P15431+P18506+P18508+P19969+P20236+P23574+P23576+P28471+P28473+P30191+P62813+P63079+P63138+Q91ZM7+Q9ES14). The experiment in a line: GABA ratio measured by the IC50 in the absence of GABA compared to the IC50 in the presence of GABA in rats. In a few lines: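 Modified [3H]flunitrazepam binding in rat forebrain, with IC50 measured with and without GABA. Ratio = IC50 without GABA divided by IC50 with GABA.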

For experiment [3], the species on record is Rattus norvegicus. The experiment in a line: Anxiolytic response measured by antagonism of pentylenetetrazole discriminative stimuli in rats. In kind it is functional. In a few lines: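 Rats trained to discriminate a subconvulsant dose of pentylenetetrazole (PTZ) from vehicle. Test compound given 30 min before the PTZ dose. Antagonism of the PTZ stimulus is scored as the anxiolytic response. ED50 values by probit analysis, with 95% confidence limits.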

Experiment [4] concerns Rattus norvegicus. The experiment in a line: Compound tested for its effect on conflict(FR) operant responding of rats at a dose of 3.0 mg/kg administered perorally. It is filed as functional. As to conditions: route oral. In a few lines:
(§1)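 Cook-Davidson conflict procedure in rats given oral doses. Rats lever-press for milk reward with shock (conflict, FR) and without shock (nonconflict, VI). Value is % change in response rate, with significance set at P < 0.05. The minimally effective oral dose is taken as the dose raising conflict responding or lowering VI responding.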

In experiment [5] the test system is Rattus norvegicus. The experiment in a line: Compound tested for its effect on Nonconflict(VI) operant responding of rats at a dose of 10.0 mg/kg administered perorally. As to conditions: route oral. In kind it is functional. In a few lines:
as §1

Experiment [6] concerns Rattus norvegicus. The experiment in a line: Compound tested for its effect on Nonconflict(VI) operant responding of rats at a dose of 3.0 mg/kg administered perorally. In kind it is functional. To be noted: route oral. Put shortly: as §1
Experiment [7] concerns Rattus norvegicus. The experiment in a line: Compound tested for its effect on conflict(FR) operant responding of rats at a dose of 10.0 mg/kg administered perorally. In kind it is functional. As to conditions: route oral. Put shortly:
as §1

In experiment [8] the test system is Rattus norvegicus. The experiment in a line: Minimal effective oral dose to cause increase in conflict response in rats after po administration. It is filed as functional. In a few lines: as §1
The subject of experiment [9] is Rattus norvegicus. The experiment in a line: Minimal effective oral dose to cause VI response decrement in rats. It is filed as functional. In a few lines: as §1
Experiment [10] relates to Rattus norvegicus. The experiment in a line: Minimal effective oral dose to cause ethanol interaction in rats. It is filed as functional. Put shortly: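 Rotorod test of ethanol interaction in male Wistar (Crl:(WI)BR) rats, 130–160 g. Vehicle or test compound (0, 1, 3, 10 mg/kg) given orally 30 min before ethanol. Graded ethanol doses given ip 30 min before rotorod testing. Ethanol ED50 reported with confidence limits, P < 0.05.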

The subject of experiment [11] is Rattus norvegicus. The experiment in a line: Compound tested for its effect on Nonconflict(VI) operant responding of rats at a dose of 30.0 mg/kg administered perorally. In kind it is functional. To be noted: route oral. In a few lines: as §1
In experiment [12] the test system is Rattus norvegicus. The experiment in a line: Compound tested for its effect on conflict(FR) operant responding of rats at a dose of 30.0 mg/kg administered perorally. In kind it is functional. As to conditions: route oral. Put shortly: as §1

Take `O=C(Nc1ccccc1)N1CCc2nc(O)n3nc(-c4ccccc4F)nc3c2C1`: the IC50 in experiment [1] was found to be 0.067 µM.

In [1], `O=S(=O)(c1cccnc1)N1CCc2nc(O)n3nc(-c4ccccc4F)nc3c2C1` came in with an IC50 of 0.00534 µM. Moreover, the GABA ratio in experiment [2] was found to be 1.3.

In turn, `Cc1ccc(S(=O)(=O)N2CCc3nc(O)n4nc(-c5ccccc5F)nc4c3C2)cc1` gave an IC50 in experiment [1] of 0.00177 µM. Also, the GABA ratio in experiment [2] was 0.99.

`Oc1nc2c(c3nc(-c4ccc[nH]4)nn13)CN(Cc1ccccc1)CC2` showed an ED50 in the experiment listed under Rattus norvegicus [3] of 17.3 mg/kg. In addition, the IC50 in [1] was 0.0076 µM. For the same molecule, the GABA ratio in experiment [2] came out at 1.65.

Consider `CCOC(=O)N1CCc2nc(O)n3nc(-c4ccccc4F)nc3c2C1`, for which the IC50 in experiment [1] was found to be 0.0121 µM. For the same molecule, the GABA ratio in experiment [2] worked out at 1.1.

With `CC1c2nc(O)n3nc(-c4ccccc4F)nc3c2CN1Cc1ccccc1` (stereo unspecified), the IC50 in experiment [1] is greater than 1 µM.

On to `O=C(Cc1ccccc1)N1CCc2nc(O)n3nc(-c4ccccc4F)nc3c2C1`, for which, in [1], the IC50 stood at 0.14 µM.

Take `NC(Cc1ccccc1)C(=O)N1CCc2nc(O)n3nc(-c4ccccc4F)nc3c2C1` (stereo unspecified): the IC50 in [1] is greater than 0.1 µM.

For the molecule `Oc1nc2c(c3nc(-c4ccccc4F)nn13)CN(Cc1cccnc1)CC2`, the ED50 in the experiment listed under Rattus norvegicus [3] is 3.65 mg/kg. Besides, the “Change in response rate” value in the experiment on Rattus norvegicus [4] is 129%; in the experiment on Rattus norvegicus [5], -21%; in the experiment with Rattus norvegicus [6], -8%; in the experiment with Rattus norvegicus [7] it was 322%. In addition, in [1], the IC50 was found to be 0.00074 µM. For the same molecule, the MED in the experiment on Rattus norvegicus [8] and in the experiment on Rattus norvegicus [9] was 10 mg/kg each time. In [2], the GABA ratio turned out to be 1.4.

Molecule `NC(=O)N1CCc2nc(O)n3nc(-c4ccccc4F)nc3c2C1` had an IC50 in experiment [1] of 0.067 µM. Also, the GABA ratio in experiment [2] worked out at 0.74.

As for `CCN1CCc2nc(O)n3nc(-c4ccccc4F)nc3c2C1`, the IC50 in [1] amounted to 0.15 µM.

The molecule `O=C(c1ccccc1)N1CCc2nc(O)n3nc(-c4ccccc4F)nc3c2C1` yielded an IC50 in experiment [1] of 0.05 µM.

On to `O=C1C2C=Nc3ccccc3C2=NN1c1ccc(Cl)cc1` (stereo unspecified) [CGS-9896], for which the ED50 in the experiment filed under Rattus norvegicus [3] was determined as 2.3 mg/kg. The results for the MED in the experiment on Rattus norvegicus [8] and in the experiment with Rattus norvegicus [10] were 10 mg/kg and 30 mg/kg, respectively.

With `Oc1nc2c(c3nc(-c4ccc(F)cc4)nn13)CN(Cc1ccccc1)CC2`, the “Change in response rate” value in the experiment with Rattus norvegicus [11] is on record as -38%; in the experiment on Rattus norvegicus [5] it was -17%; in the experiment on Rattus norvegicus [7], 30%; in the experiment on Rattus norvegicus [12], 372%. The molecule further returned an ED50 in the experiment listed under Rattus norvegicus [3] of 2.55 mg/kg. For the same molecule, the half-inhibitory concentration (IC50) in experiment [1] was determined as 0.00535 µM. In addition, the MED in the experiment with Rattus norvegicus [8] and in the experiment on Rattus norvegicus [9] was 30 mg/kg in each case. Moreover, the GABA ratio in experiment [2] came to 1.7.

On to `CN1C(=O)CN=C(c2ccccc2)c2cc(Cl)ccc21` [DIAZEPAM], for which the “Change in response rate” value with Rattus norvegicus [11] is -2%; with Rattus norvegicus [4], 159%; in the experiment on Rattus norvegicus [5] it was 30%; with Rattus norvegicus [6], 4%; with Rattus norvegicus [7], 425%; in the experiment with Rattus norvegicus [12], 257%. In addition, the ED50 in the experiment listed under Rattus norvegicus [3] worked out at 1.23 mg/kg. The MED worked out at 10 mg/kg in the experiment with Rattus norvegicus [8], 10 mg/kg in the experiment with Rattus norvegicus [9] and 5 mg/kg with Rattus norvegicus [10].

Turning to `Oc1nc2c(c3nc(-c4cccc(F)c4)nn13)CN(Cc1ccccc1)CC2`, in [1], the concentration for half-maximal inhibition (IC50) turned out to be 0.0024 µM. Further, in experiment [2], the GABA ratio stood at 1.6.

As for `Oc1nc2c(c3nc(-c4ccccn4)nn13)CN(Cc1ccccc1)CC2`, the ED50 in the experiment filed under Rattus norvegicus [3] was 26 mg/kg. The molecule also registered an IC50 in experiment [1] of 0.0206 µM. Moreover, the GABA ratio in [2] is 1.6.

For the molecule `CC(C)N1CCc2nc(O)n3nc(-c4ccccc4F)nc3c2C1`, the IC50 in [1] is 0.105 µM.

Turning to `Oc1nc2ccc(Cl)cc2c2nc(-c3ccccc3F)nn12`, the IC50 in experiment [1] amounted to 0.0005 µM. Also, the GABA ratio in experiment [2] is 0.79.

Consider `Oc1nc2c(c3nc(-c4ccccc4F)nn13)CNCC2`, for which the IC50 in [1] turned out to be 0.442 µM.

As for `Oc1nc2c(c3nc(-c4ccccc4F)nn13)CCC2`, the IC50 in [1] worked out at 0.0047 µM.

Regarding `Oc1nc2c(c3nc(-c4ccccc4F)nn13)CN(CCc1ccccc1)CC2`, the IC50 in [1] was determined as 0.028 µM.

As for `Oc1nc2c(c3nc(-c4ccccc4F)nn13)CN(Cc1ccncc1)CC2`, in [1], the IC50 amounted to 0.00189 µM. In experiment [2], the GABA ratio came out at 1.14.

Usually IC50 stands for the concentration at which inhibition is half-maximal. Low values mean greater potency, high ones weaker potency. As a reminder, the ED50 is the dose at which the effect has come halfway, by size or by number of responders. Read a low ED50 as greater potency.
